Screens as filed in PubChem BioAssay.
An excerpt weighted towards active compounds, which were near 3.8% of everything screened.
KCNQ1 act: potentiators or activators of KCNQ1 channel, primary screen, cell-based, thallium flux, high-throughput; Potassium voltage-gated channel subfamily KQT member 1 (Homo sapiens), P51787; CHO-K1 KCNQ1, thallium flux FluxOR fluorescence; active compounds read high; B-score at 10 µM; hit rate 0.35% among 310,000; AID 2648, 2010;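 active means fluorescence ratio B-score, a plate-corrected score, at least three library SD, with initial intensity B-score within 5 SD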
Target sequence (P51787 whole entry, looked up): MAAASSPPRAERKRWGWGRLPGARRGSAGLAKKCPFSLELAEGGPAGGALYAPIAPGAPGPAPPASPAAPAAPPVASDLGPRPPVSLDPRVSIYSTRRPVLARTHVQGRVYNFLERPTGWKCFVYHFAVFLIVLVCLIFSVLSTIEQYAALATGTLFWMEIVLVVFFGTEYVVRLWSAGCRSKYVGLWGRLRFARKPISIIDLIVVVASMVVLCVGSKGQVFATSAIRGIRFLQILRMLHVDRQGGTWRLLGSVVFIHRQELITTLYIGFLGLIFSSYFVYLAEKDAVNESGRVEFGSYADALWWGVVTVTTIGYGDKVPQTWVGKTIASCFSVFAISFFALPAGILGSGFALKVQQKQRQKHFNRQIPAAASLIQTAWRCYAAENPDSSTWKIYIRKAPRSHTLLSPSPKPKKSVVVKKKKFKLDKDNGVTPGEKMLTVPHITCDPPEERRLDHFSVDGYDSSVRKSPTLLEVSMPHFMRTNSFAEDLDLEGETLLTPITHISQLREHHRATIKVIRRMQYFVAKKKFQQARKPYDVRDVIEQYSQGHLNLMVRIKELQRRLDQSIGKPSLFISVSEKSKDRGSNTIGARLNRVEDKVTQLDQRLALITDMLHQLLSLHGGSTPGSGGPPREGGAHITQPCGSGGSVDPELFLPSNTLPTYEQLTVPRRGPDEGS
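Assay system: stable KCNQ1 CHO-K1 line; medium: assay buffer, equal DMSO in all wells; timing: 90 min dye loading and 20 min compound exposure, both at room temperature; technique: kinetic FluxOR thallium fluorescence, 10-s 1-Hz baseline, 110-s post-stimulus read; read-out basis: B score of baseline-normalized fluorescence ratio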
Kir21 block: inhibitors of mouse Kir2.1 inward-rectifier potassium channel; hit rate 0.85% among 310,000; HEK293-Kir2.1, FluxOR thallium flux fluorescence; active compounds read low; Inward rectifier potassium channel 2 (Mus musculus), P35561; B-score at 10 µM;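 active means fluorescence ratio B-score at or below minus 3 SD of library scores, with starting-brightness B-score within 2 SD, cut at about -4.2 in these data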;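 further: channel flux triggered by added potassium and thallium sulfate stimulus; B-score of peak minus minimum fluorescence over baseline after thallium stimulus; more negative B-score means stronger Kir2.1 block with less thallium influx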
KCNK3 block: human KCNK3 channel inhibitors, primary screen, CHO cells, FluxOR thallium flux, B-score. AID 602410, 2012. FluxOR fluorescence; active compounds read low. Potassium channel subfamily K member 3 (Homo sapiens), O14649. B-score at 10 µM. hit rate 0.84% among 340,000;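 active means B-score under library mean minus 4 SD, starting fluorescence ratio at most library mean plus 5 SD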;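 further: more negative B-score means stronger inhibition of thallium flux through KCNK3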
hERG rescue: hERG rescue from dofetilide block, primary screen, cell-based, CHO-hERG, FluxOR thallium flux, dofetilide IC70. Voltage-gated inwardly rectifying potassium channel KCNH2 (Homo sapiens), Q12809. dofetilide IC70 present. activation (rescue from dofetilide block), less the hit threshold, % at 10 µM. hit rate 0.51% among 310,000;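 active means activation above the mean of controls blocked by dofetilide plus 5 SD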;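 further: thallium influx through hERG after potassium depolarization seen as dye fluorescence rise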
KCNQ1 block: inhibitors of human KCNQ1 channel, primary screen, cell-based, thallium flux, high-throughput | Potassium voltage-gated channel subfamily KQT member 1 (Homo sapiens), P51787 | CHO-K1 KCNQ1, FluxOR thallium flux fluorescence; active compounds read high | B-score at 10 µM | hit rate 1.3% among 310,000 | AID 2642, 2010;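 active means compounds whose thallium flux B-score, printed positive for inhibition, exceeds three library SD while starting fluorescence stays within three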;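 further: channel opened by potassium depolarization with thallium stimulus after 20 min compound exposure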
KCNK9 block: KCNK9 potassium channel inhibitors, primary screen, HEK293 cells, thallium flux; Potassium channel subfamily K member 9 (Homo sapiens), Q9NPC2; FluxOR thallium flux fluorescence; active compounds read low; B-score at 10 µM; hit rate 1.2% among 310,000; AID 488922, 2010;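 active means ratio B-score over 3 SD below the library mean, with starting fluorescence within 5 SD of its mean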;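 further: negative B-score means less thallium flux so channel inhibition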
KCNK9 block conf: KCNK9 potassium channel inhibitors, confirmation, HEK293 cells, thallium flux, duplicate | shares compounds with KCNK9 block | hit rate 43% among 4,900 | AID 492992, 2010 | FluxOR thallium flux fluorescence | inhibition, % at 10 µM;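 active means thallium signal inhibited by more than 5 SD of the compound-free buffer control wells, on both duplicate plates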
Kir2-1 spec: mouse Kir2.1 channel inhibition, confirmation, selectivity assay for KCNK9 modulator project, cell-based, HEK293, thallium flux. AID 492993, 2010. inhibition, % at 10 µM. Kir2.1 cells, FluxOR thallium flux fluorescence. shares compounds with KCNK9 block. hit rate 4% among 4,900;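 active means thallium signal drop more than 5 SD beyond the mean of the no-compound control wells, seen in both duplicate plates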;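 further: signal is fluorescence rise after thallium addition divided by baseline fluorescence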
HEK293 Tl ctr: thallium flux in non-induced HEK293 cells, confirmation, counter-screen for KCNK9 inhibitor project, cell-based, second counter screen, non-induced KCNK9-HEK293; inhibition, % at 10 µM; shares compounds with KCNK9 block; hit rate 40% among 4,900; FluxOR thallium flux;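 active means thallium signal drop beyond 5 SD of the untreated control mean, on both duplicate plates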
KCNK3 confirm: retest of human KCNK3 channel inhibitors, confirmation, CHO cells, FluxOR thallium flux, triplicate; ratio percent of control, % at 10 µM; hit rate 99% among 2,400; FluxOR fluorescence; 0% buffer, 100% carvedilol maximal block; shares compounds with KCNK3 block; AID 651638, 2012;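 active means ratio percent of control, averaged over triplicates, above buffer control mean plus 5 SD, cut at about 64% in these data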;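 further: ratio is the fluorescence rise from min to max over baseline after thallium stimulus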
KCNK3 uninduced: thallium flux inhibition in non-induced cells, primary screen, counter-screen for KCNK3 inhibitor project, cell-based, non-induced KCNK3 line, FluxOR thallium, triplicate. hit rate 40% among 2,400. thallium flux ratio (lower = more inhibition) at 10 µM. non-induced KCNK3 parental cells; active compounds read low. AID 651747, 2012. shares compounds with KCNK3 block;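 active means thallium flux ratio, averaged over three wells, more than 5 SD below the buffer control mean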;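 further: host cells are CHO cells without KCNK3 induction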
Hits are given with their value; i = inactive; nt = no result shown.

SMILES	KCNQ1 act	Kir21 block	KCNK3 block	hERG rescue	KCNQ1 block	KCNK9 block	KCNK9 block conf	Kir2-1 spec	HEK293 Tl ctr	KCNK3 confirm	KCNK3 uninduced
CCc1cc(C(=O)c2ccc(Br)cc2)c(NC(=O)CN(CC)CC)s1	i	i	i	i	i	i	nt	nt	nt	nt	nt
O=C(Cn1c(CO)nc2ccccc21)NCCc1ccc(F)cc1	i	i	i	i	i	i	nt	nt	nt	nt	nt
O=C1c2ccccc2C(Nc2ccc3c(c2)OCCO3)N1c1ccccn1 (stereo not given)	i	i	-9.6	i	i	-15	52%	i	47%	103	i
COC(=O)C(C)N(C(=O)c1ccc(C(=O)c2ccccc2)cc1)c1c(C)cccc1C (stereo not given)	i	i	-11	i	i	-9	40%	i	34%	92	i
CN(C(=O)COc1ccc(Cl)cc1Cl)c1nnc(C23CC4CC(CC(C4)C2)C3)s1	i	i	i	i	i	i	i	i	i	nt	nt
CCn1nc(C(=O)OCC(=O)c2ccc(F)cc2)c2ccccc2c1=O	i	i	i	i	i	i	nt	nt	nt	nt	nt
CN(N=Nc1cccc([N+](=O)[O-])c1)c1cccc([N+](=O)[O-])c1	i	i	i	i	i	-11	i	i	34%	90	i
C=CCn1c(SCc2cc(C(C)=O)ccc2OCC)nc2ccccc2c1=O	i	i	i	i	i	-13	66%	i	43%	nt	nt
CSCc1c(C(=O)Nc2ccc3c(c2)OCO3)oc2ccccc12	i	i	-8.7	i	i	-9.5	39%	i	30%	124	0.15
CCCN(N=Nc1cccc([N+](=O)[O-])c1)c1cccc([N+](=O)[O-])c1	i	i	-9.2	i	i	-12	50%	i	43%	115	i
COc1ccc2[nH]c(C)c(CCN(Cc3cccs3)C(=S)Nc3ccccc3)c2c1	i	i	-13	i	i	-11	38%	i	34%	130	0.13
Cc1nc(SCC(=O)NCC2CCCO2)c2c(C)c(C)sc2n1 (stereo not given)	nt	nt	i	nt	nt	nt	nt	nt	nt	nt	nt
CC(C)=CCc1cc([C@@H]2CC(=O)c3ccc(O)c(CC=C(C)C)c3O2)ccc1O	i	i	-16	i	i	-11	61%	i	30%	141	0.12
CCCCCCNc1c([N+](=O)[O-])c(=O)sc2ccccc12	i	i	i	i	i	i	nt	nt	nt	nt	nt
O=c1cc(N2CCCCC2)c(-c2ccccc2)nn1Cc1ccccc1Cl	i	i	-9.1	i	i	-18	38%	i	38%	112	i
COC(=O)c1c(C(=O)OC)c(-c2ccc(Cl)c(Cl)c2)n2c1CCC2	i	i	i	i	i	-8.2	32%	i	32%	92	i
